From PubChem
Compounds with a hit are over-represented: about 3.7% of the library has one in this group of screens.
TAAR1 antagonist: antagonists of human TAAR1. CHO RD-HGA16 TAAR1, Fluo-8 calcium fluorescence, antagonist. AID 624466. inhibition, % at 3 µM. Q96RJ0. actives 1.5% (n = 360,000);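 active means inhibition above a per-plate cutoff, the mean inhibition of test compounds on that plate plus 3 SD, cut at about 49% in these data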;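 further: 0% = DMSO plus EC80 beta-PEA response and 100% = DMSO alone without agonist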
Target sequence (Q96RJ0 whole entry, looked up): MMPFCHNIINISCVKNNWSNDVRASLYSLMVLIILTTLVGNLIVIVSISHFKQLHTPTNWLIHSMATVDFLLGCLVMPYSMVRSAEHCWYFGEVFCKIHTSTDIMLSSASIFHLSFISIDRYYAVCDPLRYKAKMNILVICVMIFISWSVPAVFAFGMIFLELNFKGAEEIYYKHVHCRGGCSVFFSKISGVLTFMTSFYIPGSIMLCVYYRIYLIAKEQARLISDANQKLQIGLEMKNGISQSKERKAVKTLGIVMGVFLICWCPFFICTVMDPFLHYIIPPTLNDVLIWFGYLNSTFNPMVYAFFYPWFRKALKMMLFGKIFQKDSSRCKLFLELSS
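test system = CHO RD-HGA16 cells bearing hTAAR1 | replication = singlicate | controls = DMSO-only wells and EC80 β-PEA-stimulated wells | reagent = EC80 β-phenethylamine stimulus | read-out basis = percent inhibition of PEA-evoked calcium signal, max/basal emission ratio | schedule = seeding 17-24 h prior, 75-min 37 °C, 30-min RT dye loading | signal = kinetic Fluo-8 calcium fluorescence measurement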
NS3 helicase inh: HCV NS3 helicase inhibition; NS3 helicase DNA unwinding, Cy5 molecular beacon fluorescence; inhibition, % at 10.9 µM; actives 0.56% (n = 290,000); AID 1800;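 active means inhibition above the mean of all tested compounds plus 3 SD, set per campaign, cut at about 35% in these data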;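 further: 0% = DMSO wells and 100% = thioflavine S control wells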
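Assay system: hepatitis C virus NS3 helicase domain fragment enzyme. Also added: annealed dual-labelled DNA beacon duplex, ATP-started. Timing: 1 h reaction at 25 °C, ATP-initiated. Technique: Cy5 fluorescence at 0 and 60 min, beacon hairpin quenching. Evaluation: % inhibition of unwinding. Replication: one well per compound.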
TAAR1 ag: agonists of human TAAR1; Q96RJ0; CHO RD-HGA16 TAAR1, Fluo-8 calcium fluorescence; vehicle wells 0%, saturating PEA agonist 100%; activation, % at 3 µM; actives 0.99% (n = 360,000); AID 624467;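 active means activation above the mean activation of all test compounds in the run plus 3 SD, cut at about 38% in these data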
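Assay system – CHO-derived RD-HGA16 cells with stable Gα16 and human TAAR1 · Compound dosing – one-point dosing at 3 µM (nominal) · Incubation – 17-24 h seeding, 75 min 37 °C dye, 30 min RT · Measured by – kinetic Fluo-8 calcium fluorescence · Control set – DMSO vehicle as 0%, PEA at EC100 as 100% · Repeats – single well for each compound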
HCV core dimer: blocks dimerization of HCV core protein | inhibition, % at 5 µM | actives 0.33% (n = 300,000) | AID 1899 | TR-FRET GST/Flag-core106 dimerization, 1536-well;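 active means inhibition above the mean of all tested compounds plus 3 SD, set per screening campaign, cut at about 45% in these data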
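Test system: GST/Flag-tagged HCV core106 proteins; Medium: KF-containing HEPES buffer, pH 7.45, DTT, CHAPS, BSA; Times: compound-protein-antibody incubation 4 h at 22.5 °C; Detection: TR-FRET 671 and 617 nm emission; Benchmarks: wells lacking GST-core106 and wells with excess unlabelled core106.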
rCAG RNA binder: molecules binding r(CAG) RNA repeats. r(CAG) RNA repeat, TO-PRO-1 dye displacement fluorescence. inhibition, % at 3 µM. actives 1.3% (n = 370,000). AID 651821;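 active means inhibition above the plate cutoff, the mean of all test compounds on that plate plus 3 SD, cut at about 35% in these data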;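 further: 0% = DMSO alone and 100% = 100 µM mitoxantrone as full dye displacement; higher means more dye released from RNA so lower well fluorescence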
rCAG bind conf: r(CAG) RNA repeat binding, confirmation; shares compounds with rCAG RNA binder; inhibition, % at 3 µM; actives 70% (n = 4,300); AID 652065; TO-PRO-1 dye displacement fluorescence;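 active means inhibition above a per-plate cutoff, the mean inhibition of sample wells plus 3 SD, cut at about 35% in these data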;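 further: loss of TO-PRO-1 fluorescence as compound displaces dye from 1x1 AA loop RNA; 0% = DMSO only wells and 100% = 100 µM mitoxantrone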
dCAG dye counter: counter-screen for rCAG RNA binders: DNA CAG dye complex inhibitors | actives 94% (n = 4,300) | shares compounds with rCAG RNA binder | AID 652068 | d(CAG) DNA oligo TO-PRO-1 dye displacement, fluorescence | inhibition, % at 3 µM;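 active means inhibition above its plate's cutoff, the mean test-well inhibition plus 3 SD, cut at about 4.8% in these data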;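 further: 0% = DNA dye mix with DMSO and 100% = 100 µM mitoxantrone; hits displace the dye from DNA and so lower well fluorescence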
dCAG dye DR: counter-screen for rCAG binders: inhibitors of DNA CAG TO-PRO-1 complex. shares compounds with rCAG RNA binder. DNA CAG/GTC duplex TO-PRO-1 dye displacement fluorescence. IC50, µM. actives 20% (n = 250). AID 686960; in the data active means IC50 below about 10 µM
* marks the source's active call; other numbers are inactive results; · = no result given.

SMILES | TAAR1 antagonist | NS3 helicase inh | TAAR1 ag | HCV core dimer | rCAG RNA binder | rCAG bind conf | dCAG dye counter | others
CCCCCCNC(=O)C1CSCCS(=O)(=O)N1Cc1ccc(C)cc1 (stereo not drawn) | · | · | · | · | -0.5 | · | ·
CC(C)[C@H](NC(=O)OCc1ccccc1)C(=O)OCC(=O)c1ccccc1 | -3.5 | · | 1.1 | · | -0.4 | · | ·
COc1ccccc1NC(=O)/C=C/c1cc([N+](=O)[O-])ccc1OC(F)F | -8.0 | -5.0 | -2.7 | 2.0 | 3.4 | · | ·
CC(C)CN1C(=O)[C@]2(CC(=O)N(C)C2c2ccccc2)c2cc(-n3cc(CN(C)C)nn3)ccc21 (stereo partly drawn) | · | · | · | · | -1.7 | · | ·
COCc1[nH]nc2c1C(c1cccc(C(F)(F)F)c1)N(c1ccccc1)C2=O (stereo not drawn) | -26.9 | · | -1.3 | · | -1.2 | · | ·
COc1ccc(C(=O)CSc2nnc(-c3ccco3)c(-c3ccco3)n2)cc1 | 28.4 | 33.3 | 2.5 | · | 51.4* | 49.5* | 22.3*
COc1ccc(/C=C2\C(=O)NC(=S)N2C(=O)c2ccc(F)cc2)cc1 | 31.1 | 20.5 | 29.2 | 8.0 | 37.6* | 69.4* | 31.2*
N#C/C(=C\C=C\c1ccccc1)C(=O)Nc1ccccc1 | 33.2 | 1.7 | 26.4 | 26.6 | 2.6 | · | ·
CCOC(=O)c1c(NS(=O)(=O)c2ccc(Br)cc2)sc2c1CCC2 | 6.4 | 26.5 | 14.6 | 69.7* | 68.2* | 79.6* | 34.2*
O=C(O)c1cccc2cc(-c3ccccc3)oc(=O)c12 | 6.1 | 6.0 | 5.0 | 4.4 | -0.9 | · | ·
C=CCSc1nnc(-c2ccccc2N=Cc2c(C)[nH]n(-c3ccccc3)c2=O)c(=O)[nH]1 | -4.1 | 2.8 | 9.4 | 2.4 | 40.8* | 32.9 | 9.6*
CCCCCCCCN1C(=O)[C@H](CC(=O)NCCCC)C[C@@]2(C(=O)OCC)CCCC=C12 | -14.1 | · | -1.8 | · | 5.0 | · | ·
Cc1ccc(Cl)cc1N1CCN(C(=O)Cc2c(C(=O)O)[nH]c3ccccc23)CC1 | 8.0 | 8.7 | -0.4 | 7.1 | 50.8* | 48.0* | 14.1*
O=C(Nc1cccc(Br)c1)OC1CC2CC1[C@H]1CCCCN1C2 (stereo partly drawn) | · | · | · | · | 12.7 | · | ·
Cc1ccc(NC(=O)CN2C(=O)S/C(=C\c3cc(C)n(-c4ccc(C(=O)O)cc4)c3C)C2=O)cc1 | 0.7 | 0.0 | 7.0 | 13.3 | 68.2* | 85.2* | 47.5*
COc1ccc([C@@H]2CC=C(C(=O)O)[C@H](c3ccc(Br)cc3)N2S(=O)(=O)c2ccccc2C)cc1 | 6.3 | · | -0.2 | · | 76.8* | 75.5* | 39.9*
C=CCOc1c(OC)cc(/C=N/Nc2cccc(C(=O)O)c2)c(Br)c1Br | -37.2 | 16.6 | -1.8 | 0.2 | 51.1* | 70.0* | 31.4* | dCAG dye DR=8.34*
O=C(NC1CCN(Cc2ccccc2)CC1)c1cccc(S(=O)(=O)Nc2cc(C(F)(F)F)ccc2Cl)c1 | 5.2 | -59.9 | 5.2 | 9.1 | 63.5* | 54.8* | 17.0*
C=CCn1c(COc2ccc(Cl)cc2)nnc1SCC(=O)c1ccc(-c2ccccc2)cc1 | · | · | · | · | 8.3 | · | ·
COc1cccc(/C=C2\SC(=S)N(NS(=O)(=O)c3ccccc3)C2=O)c1OC | 19.3 | 16.1 | -4.0 | 7.3 | 74.4* | 64.6* | 27.7*
C/C(=N\OCc1nc2ccccc2c(=O)n1/N=C/c1cc(C)cc([N+](=O)[O-])c1O)c1ccccc1 | 27.1 | 33.5 | 0.7 | 10.2 | 56.1* | 63.5* | 25.4*
CC(C)(C)c1ccc(S(=O)(=O)NC(=O)C2(C)CCN2C(=O)C2(c3ccc(Cl)cc3)CC2)cc1 (stereo not drawn) | -3.9 | · | 14.6 | · | 70.5* | 59.4* | 20.5*
N#CC1=C(N)SC(N)=C(C#N)C1c1ccoc1 | · | 17.6 | · | 18.7 | · | · | ·
O=C(CSC1=NS(=O)(=O)c2cc(Cl)ccc2N1)Nc1ccccc1F | -7.8 | · | -0.7 | 7.1 | 59.2* | 34.5 | 6.8*
O=C(O)COc1ccc(NC(=O)c2ccc3c(c2)C(=O)N(Cc2ccccc2)C3=O)cc1 | -5.0 | 6.1 | 2.1 | -2.7 | 47.0* | 27.9 | 6.2*
CN(Cc1ccccc1)C(=O)OCc1cn(Cc2cc(F)cc(F)c2)nn1 | · | · | · | · | 0.3 | · | ·
